STAT3 inh-1: reduces IL-6 driven STAT3 reporter signal; U3A cells, IL-6 STAT3-luciferase reporter, luminescence; host cell line lacks STAT1; inhibition, % at 5.5 µM; 190,000 compounds, 0.89% hits; AID 862;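 active = inhibition above the mean inhibition across all screened compounds plus 3 SD, cut at about 44% in these data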;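 note: 0% = DMSO only wells and 100% = 100 µM nifuroxazide control wells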
STAT1 activator: activators of IFN-gamma induced STAT1 signaling; 200,000 compounds, 2.6% hits; activation (% of control), % at 5.5 µM; NIH 3T3 STAT1-luciferase reporter, luminescence; 100% = IFN-gamma alone, no compound; AID 932;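 active = activation above the screen-wide mean activation plus 3 SD, cut at about 130% in these data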;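 note: raw ratio to IFN-gamma control signal so 100% means no change and 0% no light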
STAT3 activator: activators of IL-6 induced STAT3 signaling | U3A cells, IL-6 STAT3-luciferase reporter, luminescence; 100% = signal with IL-6 EC80 alone | activation (% of control), % at 5.6 µM | 190,000 compounds, 0.91% hits | AID 871;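 active = activation above the screen-wide mean of compound activation plus 3 SD, cut at about 130% in these data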;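 note: 0% = background luminescence of wells with medium and substrate only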
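Assay system – human STAT1-deficient U3A cells with stable STAT3-luciferase reporter · Also added – IL-6 (33 ng/mL) · Schedule – compound 1 h, then IL-6 6 h at 37 °C · Technique – reporter luminescence signal · Evaluation – % activation versus median of IL-6-stimulated wells · Benchmarks – IL-6-only wells as 100% reference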
STAT1 inh: STAT1 signaling inhibition; 200,000 compounds, 0.35% hits; inhibition, % at 5.5 µM; NIH 3T3 STAT1-luciferase reporter, IFN-gamma, luminescence;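 active = inhibition above a set limit, the mean inhibition across all tested compounds plus 3 SD, cut at about 34% in these data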;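 note: 0% = IFN-gamma with DMSO and 100% = IFN-gamma with 300 µM nifuroxazide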
APP 5'UTR act: APP 5'UTR luciferase reporter activation | SH-SY5Y APP 5'UTR luciferase reporter, luminescence; zero percent = DMSO vehicle wells | AID 1276 | 190,000 compounds, 1% hits | activation, % at 2 µM;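 active = activation above a set limit, based on mean plus 3 SD of controls, cut at about 140% in these data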
NF-kB neuron act: compounds increasing NF-kB expression in human neuronal cells; 190,000 compounds, 1.6% hits; NF-kB reporter expression; active compounds read high; fold change at 12.5 µM; AID 1239; in the data active = fold change above about 3.3
STAT3 inh-2: STAT3 inhibition, confirmation assay; AID 1265; inhibition, % at 5.7 µM; U3A cells, IL-6 STAT3 luciferase reporter, luminescence; cell line lacks STAT1; 1,200 compounds, 45% hits; shares compounds with STAT3 inh-1;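 active = inhibition above the hit cutoff computed for the primary STAT3 screen, cut at about 44% in these data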;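 note: 0% = IL-6 plus DMSO and 100% = IL-6 plus nifuroxazide control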
NFkB inh 2: NF-kappaB inhibition in STAT3 inhibitor counter-screen | shares compounds with STAT3 inh-1 | HEK293T NF-kB luciferase reporter, TNF-alpha induced | inhibition, % at 5.7 µM | 1,200 compounds, 36% hits | AID 1308;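 active = inhibition above the mean of solvent-only control wells plus 3 SD, cutoff set per campaign, cut at about 13% in these data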;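 note: 0% = TNF-alpha with DMSO and 100% = TNF-alpha with MG high control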
STAT1 inh STAT3c: inhibits STAT1, counter-screen to STAT3 inhibitors; shares compounds with STAT3 inh-1; NIH 3T3 STAT1-luciferase reporter, IFN-gamma induced, luminescence; inhibition, % at 5.7 µM; 1,200 compounds, 27% hits; AID 1317;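 active = inhibition above the mean plus 3 SD of solvent-only control wells, limit set per screening run, cut at about 16% in these data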;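 note: 0% = DMSO with IFN-gamma and 100% = nifuroxazide control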
* hit, by the source's call; / = not tested or not shown. Only some compounds are listed: those with a hit (about 4.9% of all), similar ones and a draw of the others.

SMILES	STAT3 inh-1	STAT1 activator	STAT3 activator	STAT1 inh	APP 5'UTR act	NF-kB neuron act	STAT3 inh-2	NFkB inh 2	STAT1 inh STAT3c
CC(NCc1ccc(F)cc1)C(=O)Nc1cc(S(=O)(=O)N2CCCCC2)ccc1Cl (configuration not stated)	-13	93	112	6	22	1.2	/	/	/
CCSc1nc2ccccc2[nH]1	-4	99	106	1	6	1	/	/	/
COc1cccc(-n2c(C)nc3c(cnn3-c3ccc(Cl)cc3)c2=O)c1	55*	89	56	12	12	1	41	6	16*
O=C(/C=C/c1ccc([N+](=O)[O-])cc1)Nc1ncc([N+](=O)[O-])s1	50*	147*	61	-51	221*	1.4	-28	-48	-185
Cc1cc(N2CCCC2)nc2ccc(NC(=S)NCCCN3CCC(C)CC3)cc12	8	99	98	1	-5	0.92	/	/	/
Cc1ccc(S(=O)(=O)N(C)c2ccc(C(=O)N3CCN(Cc4ccc5c(c4)OCO5)CC3)cc2)cc1	54*	88	58	13	9	0.62	45*	10	0
Cc1ccc(Cl)cc1N1CCN(C(=O)COc2ccc(S(=O)(=O)NC(C)C)cc2)CC1	60*	90	55	11	45	0.71	49*	10	10
CCCCc1ccc(Nc2ncnc3nc[nH]c23)cc1	52*	93	63	8	100	2.9	41	-18	2
NC(=O)c1ccsc1NC(=O)COC(=O)Cc1cccc2ccccc12	75*	83	37	18	3	0.69	74*	19*	20*
O=C(NC(=S)N1CCCc2ccccc21)c1ccc([N+](=O)[O-])cc1	8	107	102	-11	-3	0.74	/	/	/
O=C(NN=C1CCCCCCCCCCC1)c1ccncc1	5	107	97	-8	6	0.91	/	/	/
O=c1cc(-c2ccccc2[N+](=O)[O-])oc2ccccc12	-12	110	116	-11	24	1	/	/	/
CC(=O)N1CCN(c2ccc(NC(=O)c3ccc4c(c3)OCCO4)cc2)CC1	3	94	101	7	-1	1.5	/	/	/
Cc1cc(C(=O)NC(=S)Nc2ccccc2N2CCCC2)ccc1[N+](=O)[O-]	-14	104	107	-4	1	0.97	/	/	/
O=C(Nc1ccc(-c2ccccc2)cc1)c1ccco1	1	102	111	-2	-1	0.98	/	/	/
CC(C)CC(=O)Nc1ccc(-c2cn3ccsc3n2)cc1	46*	104	65	-4	169*	6.7*	20	-20	-45
Cc1ccc(-c2nc(NC(=O)c3nn(C)cc3[N+](=O)[O-])sc2C)cc1	54*	67	57	36*	-95	0.21	24	15*	4
COc1ccc(CCNC(=O)CSc2ccc(Br)cc2)cc1OC	4	96	101	4	-2	0.91	/	/	/
Cc1cc(C)c2nc(NC(=O)c3ccc(OCC4CCCO4)cc3)sc2c1 (configuration not stated)	47*	107	60	-8	14	1.4	36	0	-11
N=c1cc(C2(O)CCCCC2)n2c(nc3ccccc32)s1	61*	114	49	-4	185*	4.1*	36	1	-70
CC1CCCC(C)N1C(=S)SCC(=O)O (configuration not stated)	-6	107	104	-7	24	0.97	/	/	/
Cn1c(N/N=C/c2cc3ccccc3nc2Cl)nc2ccccc21	53*	101	56	-1	121	1.1	28	25*	10
Cc1cc(NC(=O)c2cccc(COc3ccc(Br)cc3)c2)no1	49*	86	63	15	113	2.7	19	41*	-15
